ChEMBL document CHEMBL4145562, “Bioactivity-Guided Isolation of Potential Antidiabetic and Antihyperlipidemic Compounds from Trigonella stellata” (J Nat Prod, 2018)
Calls of active or inactive are those of the source. No cut-off for these calls is given here.

Tests used:
Format in all cases: cell-based
[1] = target: T1, Peroxisome proliferator-activated receptor alpha (Homo sapiens) (UniProt Q07869); test: Agonist activity at PPARalpha (unknown origin) expressed in human HepG2 cells cotransfected with PPRE X3-tk at 12.5 ug/ml after 24 hrs by luciferase reporter gene assay relative to control
T1 sequence (whole entry): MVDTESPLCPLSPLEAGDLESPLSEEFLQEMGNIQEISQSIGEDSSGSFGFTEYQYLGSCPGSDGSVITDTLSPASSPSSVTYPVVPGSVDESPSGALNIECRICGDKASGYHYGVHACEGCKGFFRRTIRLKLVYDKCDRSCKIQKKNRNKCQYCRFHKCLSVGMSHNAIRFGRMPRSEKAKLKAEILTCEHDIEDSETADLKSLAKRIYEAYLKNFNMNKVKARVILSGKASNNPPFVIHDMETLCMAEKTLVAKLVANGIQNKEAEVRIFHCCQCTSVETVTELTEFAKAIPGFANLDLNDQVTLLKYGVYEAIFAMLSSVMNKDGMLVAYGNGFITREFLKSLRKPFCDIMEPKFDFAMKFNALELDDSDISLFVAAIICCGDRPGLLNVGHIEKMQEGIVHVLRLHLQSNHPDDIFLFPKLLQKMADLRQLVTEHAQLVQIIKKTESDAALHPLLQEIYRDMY
Method in brief: (§1)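 HepG2 cells grown in DMEM with 10% FBS, penicillin and streptomycin, then electroporated (160 V, single 70 ms pulse) with pSG5-PPARα plus PPRE X3-tk-luc plasmids (25 μg/1.5 mL cell suspension). Cells were plated at 5 × 10^4/well and grown 24 h, then treated for 24 h and lysed. Luciferase activity was reported as fold induction over vehicle control.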

[2] = target: T1, Peroxisome proliferator-activated receptor alpha (Homo sapiens); test: Agonist activity at PPARalpha (unknown origin) expressed in human HepG2 cells cotransfected with PPRE X3-tk at 50 ug/ml after 24 hrs by luciferase reporter gene assay relative to control; method in brief: as §1
[3] = target: T1, Peroxisome proliferator-activated receptor alpha (Homo sapiens); test: Agonist activity at PPARalpha (unknown origin) expressed in human HepG2 cells cotransfected with PPRE X3-tk at 25 ug/ml after 24 hrs by luciferase reporter gene assay relative to control; method in brief: as §1
[4] = target: T2, Peroxisome proliferator-activated receptor gamma (Homo sapiens) (UniProt P37231); test: Agonist activity at PPARgamma (unknown origin) expressed in human HepG2 cells cotransfected with PPREaP2-tk at 12.5 ug/ml after 24 hrs by luciferase reporter gene assay relative to control
T2 sequence (whole entry): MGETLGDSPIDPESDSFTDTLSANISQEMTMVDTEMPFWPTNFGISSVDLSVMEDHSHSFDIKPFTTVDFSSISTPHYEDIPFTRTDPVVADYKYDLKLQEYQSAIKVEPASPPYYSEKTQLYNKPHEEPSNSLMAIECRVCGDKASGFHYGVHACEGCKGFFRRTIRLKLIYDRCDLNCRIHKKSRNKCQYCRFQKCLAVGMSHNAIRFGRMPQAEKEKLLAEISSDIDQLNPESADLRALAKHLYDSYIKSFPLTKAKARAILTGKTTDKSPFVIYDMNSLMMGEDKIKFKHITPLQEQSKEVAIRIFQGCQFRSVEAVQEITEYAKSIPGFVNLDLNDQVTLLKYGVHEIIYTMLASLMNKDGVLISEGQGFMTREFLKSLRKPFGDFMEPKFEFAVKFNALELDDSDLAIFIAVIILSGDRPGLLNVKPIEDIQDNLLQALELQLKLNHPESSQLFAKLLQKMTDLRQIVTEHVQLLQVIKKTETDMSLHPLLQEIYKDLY
Method in brief: (§2)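 Rat PPARγ (pCMV-rPPARγ) was co-electroporated with the pPPREaP2-tk-luc reporter (25 μg/1.5 mL cell suspension; 160 V, one 70 ms pulse) into HepG2 cells kept in DMEM/10% FBS with antibiotics. Cells were seeded at 5 × 10^4/well for 24 h, then exposed to samples for 24 h. Luciferase was read in lysates and expressed as fold induction relative to vehicle.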

[5] = target: T2, Peroxisome proliferator-activated receptor gamma (Homo sapiens); test: Agonist activity at PPARgamma (unknown origin) expressed in human HepG2 cells cotransfected with PPREaP2-tk at 50 ug/ml after 24 hrs by luciferase reporter gene assay relative to control; method in brief: as §2
[6] = target: T2, Peroxisome proliferator-activated receptor gamma (Homo sapiens); test: Agonist activity at PPARgamma (unknown origin) expressed in human HepG2 cells cotransfected with PPREaP2-tk at 25 ug/ml after 24 hrs by luciferase reporter gene assay relative to control; method in brief: as §2
[7] = target: T1, Peroxisome proliferator-activated receptor alpha (Homo sapiens); test: Agonist activity at PPARalpha (unknown origin) expressed in human HepG2 cells cotransfected with PPRE X3-tk at 1.45 ug/ml after 24 hrs by luciferase reporter gene assay relative to control; method in brief: as §1

SMILES	Activity [1]	Activity [2]	Activity [3]	fold change (FC) [4]	fold change (FC) [5]	fold change (FC) [6]	fold change (FC) [1]	fold change (FC) [2]	fold change (FC) [3]	Activity [4]	Activity [5]	Activity [6]	fold change (FC) [7]
O=C(O)c1ccc(O)cc1	inactive	inactive	inactive	1	1.35	0.9	–	–	–	–	–	–	–
COc1ccc2c(c1)OC[C@H](c1ccc(O)cc1O)[C@H]2O	–	–	–	–	–	–	1.29	2.25	1.88	inactive	inactive	inactive	–
O=c1cc(-c2ccc(O)cc2)oc2cc(O)ccc12	inactive	inactive	inactive	–	–	–	–	–	–	inactive	inactive	inactive	–
CC(C)(Oc1ccc(C2CC2(Cl)Cl)cc1)C(=O)O (centres undefined)	–	–	–	–	–	–	–	–	–	–	–	–	2.2

Continued, values first:

Activity [1]	Activity [2]	Activity [3]	fold change (FC) [4]	fold change (FC) [5]	fold change (FC) [6]	fold change (FC) [1]	fold change (FC) [2]	fold change (FC) [3]	Activity [4]	Activity [5]	Activity [6]	fold change (FC) [7]	SMILES
–	inactive	–	–	–	–	1.93	–	2	inactive	inactive	inactive	–	COc1ccc2c(c1)OC(OC)C(c1ccc(O)cc1O)[C@H]2O (single isomer, unassigned)
inactive	inactive	inactive	1.22	1.79	1.36	–	–	–	–	–	–	–	C[C@@H]1O[C@@H](O[C@H]2[C@H](O[C@H]3[C@H](O[C@H]4CC[C@@]5(C)[C@@H](CC[C@]6(C)[C@@H]5CC=C5[C@@H]7CC(C)(C)C[C@@H](O)[C@]7(C)CC[C@]56C)[C@@]4(C)CO)O[C@H](C(=O)O)[C@@H](O)[C@@H]3O)O[C@H](CO)[C@H](O)[C@@H]2O)[C@H](O)[C@H](O)[C@H]1O
inactive	inactive	inactive	–	–	–	–	–	–	inactive	inactive	inactive	–	C[C@@H]1O[C@@H](Oc2cc(O)c3c(=O)c(O[C@@H]4O[C@@H](C)[C@H](O)[C@@H](O)[C@H]4O)c(-c4ccc(O)c(O)c4)oc3c2)[C@H](O)[C@H](O)[C@H]1O
–	–	–	1.22	1.74	1.36	1.14	1.67	1.32	–	–	–	–	COc1ccc2c(c1)OC[C@@H](c1ccc(O[C@@H]3O[C@H](CO)[C@@H](O)[C@H](O)[C@H]3O)cc1O)[C@@H]2O
inactive	inactive	inactive	–	–	–	–	–	–	inactive	inactive	inactive	–	O=C(O)CCc1ccccc1O[C@@H]1O[C@H](CO)[C@@H](O)[C@H](O)[C@H]1O
